The subject of series [1] is Intestine. The experiment in a line: Drug uptake in Sprague-Dawley rat intestine at 22 MBq/body, iv administered as bolus coadministered with rifampicin measured after 60 mins by PET analysis. It counts as ADME, organism-based. The conditions noted are these: in vivo, 1 h. In a few lines: (§1)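 Rats were anesthetized with 1.5% isoflurane in nitrous oxide/oxygen (7/3). The 11C tracer (approx. 22 MBq per animal) was given as an IV bolus through a tail-vein catheter, followed by a 60 min microPET emission scan. Regions of interest were set on liver, intestine, kidney and urinary bladder. Uptake was decay-corrected to injection time and expressed as % dose/tissue or % dose/mL blood, normalized to injected radioactivity. Rifampicin was infused at 1.5 µmol/min/kg where applied.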

Series [2] has as its system Liver. Briefly: Drug uptake in Sprague-Dawley rat liver at 22 MBq/body, iv administered as bolus coadministered with rifampicin measured after 2 mins by PET analysis. It counts as ADME, organism-based. The settings on record: in vivo. In a few lines:
as §1

The nature of series [3]: Drug uptake in Sprague-Dawley rat urinary bladder at 22 MBq/body, iv administered as bolus measured after 60 mins by PET analysis. It is filed as ADME, organism-based. The conditions noted are these: in vivo, 1 h. In a few lines: as §1
For series [4], the system named is Intestine. The experiment in a line: Drug uptake in Sprague-Dawley rat intestine at 22 MBq/body, iv administered as bolus measured after 60 mins by PET analysis. It counts as ADME, organism-based. The conditions noted are these: in vivo, 1 h. In a few lines: as §1
For series [5], the system named is Liver. Briefly: Drug uptake in Sprague-Dawley rat liver at 22 MBq/body, iv administered as bolus measured up to 2 mins by PET analysis. It is filed as ADME, organism-based. The settings on record: in vivo. Put shortly: as §1
The subject of another series is Kidney. Briefly: Drug uptake in Sprague-Dawley rat kidney at 22 MBq/body, iv administered as bolus measured up to 2 mins by PET analysis. It counts as ADME, organism-based. The settings on record: in vivo. In a few lines: as §1
Series [6] deals with Blood. Briefly: Drug metabolism in Mrp2 hereditary-deficient Sprague-Dawley rat blood assessed as radiometabolite formation at 22 MBq, iv administered as bolus within 20 mins by PET analysis. It counts as ADME, organism-based. The settings on record: in vivo. In a few lines: (§2)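 Radiometabolite analysis, run apart from the PET scans. Blood, liver homogenate and bile were mixed with an equal volume of acetonitrile and centrifuged at 12,000 rpm for 2 min at 4 °C. The supernatant was diluted with mobile phase and run on reversed-phase HPLC (10 mM ammonium acetate/acetonitrile gradient, 2.0 mL/min). Detection was UV 254 nm plus a NaI(Tl) positron detector, reading intact tracer against metabolites.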

Series [7] has as its system Liver. Briefly: Drug metabolism in Mrp2 hereditary-deficient Sprague-Dawley rat liver assessed as radiometabolite formation at 22 MBq, iv administered as bolus within 20 mins by PET analysis. It is filed as ADME, organism-based. The conditions noted are these: in vivo. In a few lines:
as §2

The nature of series [8]: Drug metabolism in Mrp2 hereditary-deficient Sprague-Dawley rat bile assessed as radiometabolite formation at 22 MBq, iv administered as bolus within 20 mins by PET analysis. It counts as ADME, organism-based. The conditions noted are these: in vivo. In a few lines: as §2
Series [9] relates to Blood. The experiment in a line: Drug metabolism in Mrp2 hereditary-deficient Sprague-Dawley rat blood assessed as radiometabolite formation at 22 MBq, iv administered as bolus at 2 mins by PET analysis. It is filed as ADME, organism-based. The conditions noted are these: in vivo. Put shortly:
as §2

Series [10] concerns Blood. Briefly: Drug uptake in Mrp2 hereditary-deficient Sprague-Dawley rat blood at 22 MBq, iv administered as bolus after 20 mins by PET analysis. It is filed as ADME, organism-based. The settings on record: in vivo. Put shortly:
as §1

Series [11] has as its system Liver. Briefly: Drug uptake in Mrp2 hereditary-deficient Sprague-Dawley rat liver at 22 MBq, iv administered as bolus after 20 mins by PET analysis. The conditions noted are these: in vivo. It counts as ADME, organism-based. Put shortly: as §1
Series [12] in a line: Drug uptake in Mrp2 hereditary-deficient Sprague-Dawley rat bile at 22 MBq, iv administered as bolus after 20 mins by PET analysis. It is filed as ADME, organism-based. The conditions noted are these: in vivo.
The test system of series [13] is Hepatocyte. Briefly: Metabolic stability in human hepatocytes. It counts as ADME, cell-based.
The subject of series [14] is Hepatocyte. The experiment in a line: Metabolic stability in rat hepatocytes. It counts as ADME, cell-based.

For `C/C(=C\[11CH3])C(=O)O[C@H]1C[C@H](O)C=C2C=C[C@H](C)[C@H](CC[C@@H](O)C[C@@H](O)CC(=O)[O-])[C@H]21.[Na+]`, the Drug uptake result is recorded as “Not Active” with Intestine [1]; “Not Active” in the series with Liver [2]; 1.51% in series [3]; 67.9% in the series on Intestine [4]; “Active” in the series on Liver [5]; “Active” in the series on Kidney. Also, the Drug uptake entry (in the series on Blood [10]; in the series on Liver [11]; in series [12]) was “Active” in each case. Besides, the Drug metabolism entry (with Blood [6]; in the series on Liver [7]; in [8]; with Blood [9]) was “Active” each time. The Stability entry in the series on Hepatocyte [13] and in the series with Hepatocyte [14] was “Stable” in each case.

Values taken from ChEMBL document CHEMBL2034928, “Synthesis of [(11)C]dehydropravastatin, a PET probe potentially useful for studying OATP1B1 and MRP2 transporters in the liver” (Bioorg Med Chem, 2012).
